From ChEMBL document CHEMBL1128450, “Mononucleoside phosphotriester derivatives with S-acyl-2-thioethyl bioreversible phosphate-protecting groups: intracellular delivery of 3'-azido-2',3'-dideoxythymidine 5'-monophosphate” (J Med Chem, 1995)
Several values for one entry are separate records, joined by “and”; a condition that tells them apart may be missing. Equal values may be shown once.

Assays:
[1] = tested on: MT4; experiment: Antiviral activity in MT-4 cell line infected with HIV-1 and cytotoxic concentration required to reduce the viability of uninfected cells by 50%; format: functional; conditions: Homo sapiens
In short: (§1)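 Uninfected cells were exposed to compound for 5 days, and viability was read by colorimetric MTT test. Values average at least three separate experiments.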

[2] = tested on: CEM-SS; experiment: Antiviral activity in CEM-SS cell line infected with HIV-1 and Concentration required to inhibit the replication of HIV-1 by 50% was determined; format: functional, cell-based; conditions: Homo sapiens
In short: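 Cells infected with HIV-LAI at 100 TCID50 for 30 min, washed twice, then cultured with a range of compound concentrations for 5 days (6 days for CEM/TK⁻). Virus production was read as reverse transcriptase activity in the culture supernatant. EC50 was taken from a median effect plot of the dose–effect data, averaging at least three separate experiments.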

[3] = tested on: MT4; experiment: Antiviral activity in MT-4 cell line infected with HIV-1 and Concentration required to inhibit the replication of HIV-1 by 50% was determined; format: functional, cell-based; conditions: Homo sapiens
In short: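 HIV-1 IIIB at 50 TCID50 adsorbed to MT-4 cells for 30 min, followed by two washes and 5 days of culture with graded compound concentrations. Protection from virus-induced cytopathogenicity was read by MTT reduction to formazan. EC50 was taken from a median effect plot, averaging at least three separate experiments.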

[4] = tested on: CEM-SS; experiment: Antiviral activity in CEM-SS cell line infected with HIV-1 and cytotoxic concentration required to reduce the viability of uninfected cells by 50%; format: functional; conditions: Homo sapiens; in short: as §1
[5] = tested on: CEM/TK- (Homo sapiens); experiment: Antiviral activity in CEM/TK cell line infected with HIV-1 and Concentration required to inhibit the replication of HIV-1 by 50% was determined
[6] = Selectivity Index measured as the ratio of CC50(CEM/TK) to EC50(CEM/TK).; format: functional
[7] = tested on: CEM/TK- (Homo sapiens); experiment: Antiviral activity in CEM/TK cell line infected with HIV-1 and cytotoxic concentration required to reduce the viability of uninfected cells by 50%
[8] = Selectivity Index measured as the ratio of CC50(CEM-SS) to EC50(CEM-SS).; format: functional
[9] = Half life evaluated in Culture Medium(CM); format: ADME; conditions: for half-life: culture medium (CM)
In short: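 Compounds at 5 × 10⁻⁵ M initial were incubated at 37 °C in RPMI 1640 with 10% heat-inactivated fetal calf serum. Crude aliquots were analysed by on-line ISRP precolumn-cleaning HPLC, with and without tetrabutylammonium ion-pairing, on a C18 column using an ammonium acetate pH 6.0/acetonitrile gradient. Species were quantified from peak areas at 266 nm. Half-lives were derived from pseudo-first-order rate constants fitted by mono- or polyexponential regression.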

[10] = Half life evaluated in Total Cell Extract(TCE).; format: ADME; conditions: for half-life: total cell extract (TCE)
In short: (§2)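 Compounds at 5 × 10⁻⁵ M initial were incubated at 37 °C in total cell extract from CEM-SS cells. Crude aliquots were analysed by on-line precolumn-cleaning HPLC, with and without ion-pairing reagent, on a C18 column using an ammonium acetate/acetonitrile gradient, with areas read at 266 nm. Half-lives came from pseudo-first-order rate constants fitted to kinetic models by exponential regression.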

[11] = Half life evaluated in Total Cell Extract(TCE) for determination 3.; format: ADME; in short: as §2
[12] = Half life evaluated in Total Cell Extract(TCE) for determination 1.; format: ADME; in short: as §2
[13] = Half life evaluated in Total Cell Extract(TCE) for determination 2.; format: ADME; in short: as §2

Cc1cn(C2CC(N=[N+]=[N-])C(COP(=O)(OCCSC(=O)c3ccccc3)OCCSC(=O)c3ccccc3)O2)c(=O)[nH]c1=O (centres undefined)
CC50 [1]: > 1000 nM
EC50 [2]: 125 nM
EC50 [3]: 76 nM
CC50 [4]: > 1000 nM
EC50 [5]: 320 nM
Selectivity index [6]: > 4
CC50 [7]: > 1000 nM
Selectivity index [8]: > 8

Cc1cn([C@H]2C[C@H](N=[N+]=[N-])[C@@H](COP(=O)(O)O)O2)c(=O)[nH]c1=O [AZIDOTHYMIDINE MONOPHOSPHATE]
T1/2 [9]: 72 h and 67 h
half-life [9]: 50 h
T1/2 [10]: 4 h
half-life [10]: 4 h

Cc1cn(C2CC(N=[N+]=[N-])C(COP(=O)(O)OCCS)O2)c(=O)[nH]c1=O (centres undefined)
half-life [11]: 10.5 h
half-life [12]: 2.3 h
half-life [13]: 9 h

Cc1cn(C2CC(N=[N+]=[N-])C(COP(=O)(OCOC(=O)C(C)(C)C)OCOC(=O)C(C)(C)C)O2)c(=O)[nH]c1=O (centres undefined)
CC50 [1]: 59000 nM
EC50 [2]: 77 nM
EC50 [3]: 52 nM
CC50 [4]: 67000 nM
EC50 [5]: 255 nM
Selectivity index [6]: 250
CC50 [7]: 65500 nM
Selectivity index [8]: 860

Cc1cn(C2CC(N=[N+]=[N-])C(COP(=O)(OCCSSCCO)OCCSSCCO)O2)c(=O)[nH]c1=O (centres undefined)
CC50 [1]: > 100000 nM
EC50 [2]: 23 nM
EC50 [3]: 54 nM
CC50 [4]: > 100000 nM
EC50 [5]: 550 nM
Selectivity index [6]: > 180
CC50 [7]: > 100000 nM
Selectivity index [8]: > 4300

Cc1cn(C2CC(N=[N+]=[N-])C(COP(=O)(O)OCCSC(=O)C(C)C)O2)c(=O)[nH]c1=O (centres undefined)
half-life [9]: 12.3 h
half-life [10]: 7.1 h

Cc1cn(C2CC(N=[N+]=[N-])C(COP(=O)(OCCSC(=O)C(C)C)OCCSC(=O)C(C)C)O2)c(=O)[nH]c1=O (centres undefined)
CC50 [1]: > 10000 nM
EC50 [2]: 46 nM
EC50 [3]: 48 nM
CC50 [4]: > 10000 nM
EC50 [5]: 520 nM
Selectivity index [6]: > 17
CC50 [7]: > 10000 nM
half-life [9]: 9 h
half-life [10]: 0.75 h
Selectivity index [8]: > 200

Cc1cn(C2CC(N=[N+]=[N-])C(COP(=O)(OCCSC(=O)C(C)(C)C)OCCSC(=O)C(C)(C)C)O2)c(=O)[nH]c1=O (centres undefined)
CC50 [1]: > 10000 nM
EC50 [2]: 15 nM
EC50 [3]: 810 nM
CC50 [4]: > 10000 nM
EC50 [5]: 450 nM
Selectivity index [6]: > 22
CC50 [7]: > 10000 nM
half-life [9]: 103 h
half-life [10]: 1.05 h
Selectivity index [8]: > 670

Cc1cn([C@H]2C[C@H](N=[N+]=[N-])[C@@H](CO)O2)c(=O)[nH]c1=O [ZIDOVUDINE]
CC50 [1]: 75000 nM
EC50 [2]: 6 nM
EC50 [3]: 17 nM
CC50 [4]: > 100000 nM
EC50 [5]: > 100000 nM
CC50 [7]: > 100000 nM
Selectivity index [8]: > 17300

CC(=O)SCCOP(=O)(OCCSC(C)=O)OCC1OC(n2cc(C)c(=O)[nH]c2=O)CC1N=[N+]=[N-] (centres undefined)
CC50 [1]: 67000 nM
EC50 [2]: 22 nM
EC50 [3]: 50 nM
CC50 [4]: 93000 nM
EC50 [5]: 49 nM
Selectivity index [6]: > 2050
CC50 [7]: > 100000 nM
half-life [9]: 9 h
half-life [10]: < 0.0833 h
Selectivity index [8]: 4300

CC(=O)SCCOP(=O)(O)OCC1OC(n2cc(C)c(=O)[nH]c2=O)CC1N=[N+]=[N-] (centres undefined)
half-life [9]: 8.9 h
half-life [10]: < 0.0833 h

Cc1cn(C2CC(N=[N+]=[N-])C(COP(=O)(O)OCCSC(=O)C(C)(C)C)O2)c(=O)[nH]c1=O (centres undefined)
half-life [9]: 21.3 h
half-life [10]: 7.2 h
